Here are results for 28 molecules from ChEMBL document CHEMBL3232924, “Synthesis and biological evaluation of novel bis-aromatic amides as novel PTP1B inhibitors” (Bioorg Med Chem Lett, 2014).

Assay [1] deals with T1, Tyrosine-protein phosphatase non-receptor type 1 (Homo sapiens) (UniProt P18031).
T1 sequence (whole entry): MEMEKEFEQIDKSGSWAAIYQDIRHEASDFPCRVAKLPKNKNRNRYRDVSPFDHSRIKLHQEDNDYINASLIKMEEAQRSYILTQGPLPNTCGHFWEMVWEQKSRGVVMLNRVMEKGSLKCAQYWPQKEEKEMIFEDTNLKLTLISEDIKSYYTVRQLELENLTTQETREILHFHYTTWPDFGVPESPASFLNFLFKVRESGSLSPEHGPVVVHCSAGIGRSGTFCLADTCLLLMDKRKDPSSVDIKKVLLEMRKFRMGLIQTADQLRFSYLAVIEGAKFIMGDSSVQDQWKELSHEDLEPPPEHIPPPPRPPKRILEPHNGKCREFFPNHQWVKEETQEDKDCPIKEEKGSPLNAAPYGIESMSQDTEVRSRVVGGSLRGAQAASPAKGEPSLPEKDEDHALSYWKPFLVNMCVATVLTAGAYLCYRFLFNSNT
Put plainly: Fast-binding inhibition of PTP1B (unknown origin) using pNPP as substrate.

The target in assay [2] is T2, Tyrosine-protein phosphatase non-receptor type 2 (Homo sapiens, UniProt P17706).
T2 sequence (P17706 whole entry): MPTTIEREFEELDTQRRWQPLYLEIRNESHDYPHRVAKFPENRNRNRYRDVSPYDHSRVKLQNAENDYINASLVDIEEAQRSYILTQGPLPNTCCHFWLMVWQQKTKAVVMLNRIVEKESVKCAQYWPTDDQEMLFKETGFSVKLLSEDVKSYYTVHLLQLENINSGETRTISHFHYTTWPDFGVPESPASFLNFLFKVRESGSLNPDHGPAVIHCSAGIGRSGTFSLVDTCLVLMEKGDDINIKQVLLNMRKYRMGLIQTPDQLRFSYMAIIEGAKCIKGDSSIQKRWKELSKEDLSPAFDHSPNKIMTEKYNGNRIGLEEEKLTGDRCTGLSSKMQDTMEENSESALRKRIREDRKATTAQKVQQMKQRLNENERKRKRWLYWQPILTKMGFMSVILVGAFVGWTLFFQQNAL
The assay is described as follows: Inhibition of TCPTP (unknown origin) using pNPP as substrate.

Assay [3] has as its target T1, Tyrosine-protein phosphatase non-receptor type 1 (Homo sapiens). The assay is described as follows: Competitive inhibition of PTP1B (unknown origin) using pNPP as substrate by Lineweaver-Burk plot analysis. The essentials: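 Kinetic analysis: initial velocities were measured across various pNPP concentrations at several fixed inhibitor concentrations. Inhibition mode was assigned from Lineweaver–Burk double-reciprocal plots.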

Assay [4] addresses T3, Tyrosine-protein phosphatase non-receptor type 1 (Homo sapiens, UniProt P18031).
T3 sequence (P18031 whole entry): T1 sequence (whole entry)
The assay is described as follows: Inhibition of PTP1B (unknown origin) using pNPP as substrate.

For assay [5], the target named is Receptor-type tyrosine-protein phosphatase F (Homo sapiens, UniProt P10586). Put plainly: Inhibition of LAR (unknown origin) using 3-o-methylfluorescein phosphate as substrate at 20 ug/ml.
Assay [6] has as its target T4, Tyrosine-protein phosphatase non-receptor type 11 (Homo sapiens) (UniProt Q06124).
T4 sequence (whole entry): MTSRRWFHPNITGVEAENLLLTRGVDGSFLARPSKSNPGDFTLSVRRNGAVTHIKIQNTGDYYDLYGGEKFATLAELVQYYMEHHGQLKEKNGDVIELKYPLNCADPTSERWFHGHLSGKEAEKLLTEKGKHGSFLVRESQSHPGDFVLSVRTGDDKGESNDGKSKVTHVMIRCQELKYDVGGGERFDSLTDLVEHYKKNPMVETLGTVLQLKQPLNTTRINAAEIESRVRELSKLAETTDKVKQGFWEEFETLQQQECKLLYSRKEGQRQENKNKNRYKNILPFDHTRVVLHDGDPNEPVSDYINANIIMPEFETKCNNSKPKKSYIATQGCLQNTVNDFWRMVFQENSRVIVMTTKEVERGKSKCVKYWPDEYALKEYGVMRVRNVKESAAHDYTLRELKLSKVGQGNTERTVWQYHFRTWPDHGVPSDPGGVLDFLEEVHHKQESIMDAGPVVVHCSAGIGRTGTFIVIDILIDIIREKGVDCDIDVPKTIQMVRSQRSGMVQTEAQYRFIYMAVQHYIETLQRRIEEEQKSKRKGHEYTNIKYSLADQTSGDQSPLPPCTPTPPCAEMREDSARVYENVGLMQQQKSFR
The assay is described as follows: Inhibition of SHP-2 (unknown origin) using 3-o-methylfluorescein phosphate as substrate at 20 ug/ml.

Assay [7] concerns CHO. The assay is described as follows: Inhibition of PTP1B in CHO cells overexpressing human insulin receptor assessed as increase in insulin-stimulated tyrosine phosphorylation of insulin receptor beta at 5 to 20 uM by immunoblot analysis. It is filed as cell-based. To be noted: Cricetulus griseus. In outline:
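CHO cells overexpressing human insulin receptor were treated with compound, with DMSO as negative control. Tyrosine-phosphorylated insulin receptor β was detected by immunoblot.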
In general terms: Immunoblotting shows a protein as a band on a membrane.

Assay [8] concerns the target T1, Tyrosine-protein phosphatase non-receptor type 1 (Homo sapiens). The assay is described as follows: Inhibition of PTP1B (unknown origin) using pNPP as substrate at 20 ug/ml.
The target of assay [9] is T5, Tyrosine-protein phosphatase non-receptor type 6 (Homo sapiens, UniProt P29350). Put plainly: Inhibition of SHP-1 (unknown origin) using 3-o-methylfluorescein phosphate as substrate at 20 ug/ml.
Assay [10] is filed under the species Homo sapiens. Put plainly: Selectivity ratio of IC50 for TCPTP (unknown origin) to IC50 for PTP1B (unknown origin). The essentials:
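Colorimetric assay with pNPP as substrate, run the same way for PTP1B and TCPTP. IC50 was obtained by regression analysis and reported as mean ± SD of three replications. The selectivity ratio is TCPTP IC50 divided by PTP1B IC50.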

The target of assay [11] is T5, Tyrosine-protein phosphatase non-receptor type 6. Put plainly: Inhibition of SHP-1 (unknown origin) using 3-o-methylfluorescein phosphate as substrate. In outline: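 SHP-1 activity was read with 3-O-methylfluorescein phosphate (OMFP) as substrate. IC50 was derived by regression analysis and given as mean ± SD of three replications.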
Assay [12] has as its target T6, Tyrosine-protein phosphatase non-receptor type 2 (Homo sapiens) (UniProt P17706).
T6 sequence (whole entry): T2 sequence (P17706 whole entry)
The assay is described as follows: Inhibition of TCPTP (unknown origin) using pNPP as substrate at 20 ug/ml.

Assay [13] has as its target T7, Tyrosine-protein phosphatase non-receptor type 11 (Homo sapiens, UniProt Q06124).
T7 sequence (Q06124 whole entry): T4 sequence (whole entry)
Put plainly: Inhibition of SHP-2 (unknown origin) using 3-o-methylfluorescein phosphate as substrate. The essentials: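 Phosphatase activity was measured with 3-O-methylfluorescein phosphate (OMFP) as substrate, in the same assay format used for SHP-1. IC50 was obtained by regression analysis and reported as mean ± SD of three replicates.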

Active and inactive are the calls of the source. The rule behind the calls is not given here.

T5 sequence (P29350 whole entry): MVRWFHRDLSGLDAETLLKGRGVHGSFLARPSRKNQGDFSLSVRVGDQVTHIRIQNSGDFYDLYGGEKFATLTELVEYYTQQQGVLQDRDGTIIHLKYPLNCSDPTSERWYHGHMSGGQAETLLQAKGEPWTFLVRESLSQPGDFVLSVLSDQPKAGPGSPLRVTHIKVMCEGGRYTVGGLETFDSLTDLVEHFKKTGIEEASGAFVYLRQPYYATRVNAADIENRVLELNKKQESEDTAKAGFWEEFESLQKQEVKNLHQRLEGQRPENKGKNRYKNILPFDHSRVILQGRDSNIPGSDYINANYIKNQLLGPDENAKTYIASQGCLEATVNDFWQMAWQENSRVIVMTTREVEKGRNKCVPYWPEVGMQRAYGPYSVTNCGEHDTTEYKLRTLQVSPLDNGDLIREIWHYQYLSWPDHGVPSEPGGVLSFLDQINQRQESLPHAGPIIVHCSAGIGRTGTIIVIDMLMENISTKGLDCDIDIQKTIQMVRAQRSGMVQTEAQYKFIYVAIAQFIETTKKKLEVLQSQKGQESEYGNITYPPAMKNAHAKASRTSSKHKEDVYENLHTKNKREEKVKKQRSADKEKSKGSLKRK
Chain of Receptor-type tyrosine-protein phosphatase F (P10586 whole entry): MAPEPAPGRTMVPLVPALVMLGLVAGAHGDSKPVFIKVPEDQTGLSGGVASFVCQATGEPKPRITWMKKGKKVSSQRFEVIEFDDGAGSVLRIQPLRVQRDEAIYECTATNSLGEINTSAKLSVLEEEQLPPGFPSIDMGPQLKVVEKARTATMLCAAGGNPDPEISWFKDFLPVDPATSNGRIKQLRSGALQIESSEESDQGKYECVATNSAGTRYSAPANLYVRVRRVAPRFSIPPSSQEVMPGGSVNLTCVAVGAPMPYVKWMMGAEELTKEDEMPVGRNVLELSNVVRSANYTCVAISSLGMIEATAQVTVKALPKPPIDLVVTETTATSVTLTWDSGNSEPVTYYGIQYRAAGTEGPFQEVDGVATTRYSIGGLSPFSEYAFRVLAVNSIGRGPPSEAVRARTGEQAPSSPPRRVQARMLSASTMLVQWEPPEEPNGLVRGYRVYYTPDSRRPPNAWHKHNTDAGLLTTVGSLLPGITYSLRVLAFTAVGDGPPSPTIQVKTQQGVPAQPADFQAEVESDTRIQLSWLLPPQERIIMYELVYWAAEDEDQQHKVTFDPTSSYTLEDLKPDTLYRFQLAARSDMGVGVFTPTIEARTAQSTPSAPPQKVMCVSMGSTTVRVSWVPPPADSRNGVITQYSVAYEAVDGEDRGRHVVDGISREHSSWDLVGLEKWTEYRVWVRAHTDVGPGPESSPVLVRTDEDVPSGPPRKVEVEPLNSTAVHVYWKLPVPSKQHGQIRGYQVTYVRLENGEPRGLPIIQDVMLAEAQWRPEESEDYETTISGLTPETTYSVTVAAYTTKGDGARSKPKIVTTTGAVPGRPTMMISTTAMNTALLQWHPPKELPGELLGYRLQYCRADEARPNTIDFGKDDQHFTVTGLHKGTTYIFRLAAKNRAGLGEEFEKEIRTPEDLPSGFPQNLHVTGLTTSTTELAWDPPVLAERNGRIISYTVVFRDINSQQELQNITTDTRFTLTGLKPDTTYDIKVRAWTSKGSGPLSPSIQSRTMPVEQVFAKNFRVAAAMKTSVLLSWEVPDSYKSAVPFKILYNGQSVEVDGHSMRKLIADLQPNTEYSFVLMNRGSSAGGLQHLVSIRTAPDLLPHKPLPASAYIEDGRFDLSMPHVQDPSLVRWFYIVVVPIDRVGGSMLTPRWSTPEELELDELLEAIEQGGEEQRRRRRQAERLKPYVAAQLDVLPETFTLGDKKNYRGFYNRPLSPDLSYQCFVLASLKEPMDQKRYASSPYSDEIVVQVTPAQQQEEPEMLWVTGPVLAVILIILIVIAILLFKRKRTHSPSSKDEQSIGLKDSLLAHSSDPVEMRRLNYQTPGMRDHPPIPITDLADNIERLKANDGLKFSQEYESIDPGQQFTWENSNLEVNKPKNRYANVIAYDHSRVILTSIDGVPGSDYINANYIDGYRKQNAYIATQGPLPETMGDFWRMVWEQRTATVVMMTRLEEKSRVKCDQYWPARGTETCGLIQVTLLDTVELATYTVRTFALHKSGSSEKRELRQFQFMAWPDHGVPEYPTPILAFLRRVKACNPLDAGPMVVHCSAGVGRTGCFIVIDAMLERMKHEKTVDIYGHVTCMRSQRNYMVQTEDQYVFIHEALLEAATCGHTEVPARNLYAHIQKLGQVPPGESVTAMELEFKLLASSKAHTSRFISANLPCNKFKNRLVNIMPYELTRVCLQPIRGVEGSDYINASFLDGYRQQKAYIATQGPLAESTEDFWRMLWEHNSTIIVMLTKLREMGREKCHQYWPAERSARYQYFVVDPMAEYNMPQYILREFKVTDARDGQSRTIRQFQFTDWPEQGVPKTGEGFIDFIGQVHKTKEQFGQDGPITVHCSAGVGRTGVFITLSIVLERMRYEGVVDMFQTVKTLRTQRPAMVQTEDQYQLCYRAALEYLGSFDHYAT

A word on the inhibition: it is the share of the control response that was lost under treatment. The IC50 is the point on the concentration scale where inhibition reaches its midpoint. Read a low IC50 as greater potency. On to `O=C(Nc1ccc(-c2ccc(NC(=O)C3CCN(C(=O)c4ccco4)CC3)cc2)cc1)C1CCN(C(=O)c2ccco2)CC1`, for which the inhibition result in assay [1], in assay [3] and in assay [7] was “Active” each time. Further, the results for the IC50 in assay [2] and in assay [4] were 12.4 µM and 2.34 µM, respectively. In addition, the inhibition is under 50% in assay [5], under 50% in assay [6], 94% in assay [8] and under 50% in assay [9]. Further, the Ratio IC50 in assay [10] stood at 5.29.
Molecule `O=C(Nc1ccc(-c2ccc(NC(=O)[C@@H]3CCCN3)cc2)cc1)[C@@H]1CCCN1` showed an inhibition in [8] of 0.7%.
Consider `O=C(Nc1ccc(-c2ccc(NC(=O)c3ccc(F)cc3)cn2)cc1)c1ccc(F)cc1`, for which the values for the IC50 in assay [11] and in [4] were 17.8 µM and 5.96 µM, respectively. In addition, the values for the inhibition in assay [5], in [12] and in assay [8] were under 50%, under 50% and 71%, respectively.
In assay [4], `O=C(Nc1ccc(-c2ccc(NC(=O)C3CCN(C(=O)C4CCCCC4)CC3)cc2)cc1)C1CCN(C(=O)C2CCCCC2)CC1` registered an IC50 of 14.6 µM. Besides, the inhibition in assay [8] turned out to be 61%.
On to `O=C(Nc1ccc(-c2ccc(NC(=O)C3CCN(C(=O)c4ccc(F)cc4)CC3)cc2)cc1)C1CCN(C(=O)c2ccc(F)cc2)CC1`, for which the IC50 in assay [4] amounted to 5.04 µM. In addition, the inhibition in [5] was under 50%; in assay [12] it was under 50%; in assay [6] it was under 50%; in assay [8], 95.3%; in assay [9], under 50%.
As to `O=C(Nc1ccc(-c2ccc(NC(=O)c3ccccc3)cn2)cc1)c1ccccc1`, the IC50 in assay [2] turned out to be 26.2 µM; in assay [4], 5.37 µM. Further, the inhibition in [5] is under 50%; in assay [6], under 50%; in assay [8] it was 83.9%; in assay [9] it was under 50%. In addition, the Ratio IC50 in assay [10] turned out to be 4.87.
In turn, `O=C(Nc1ccc(-c2ccc(NC(=O)c3ccco3)cn2)cc1)c1ccco1` displayed an IC50 in assay [4] of 11.1 µM. In assay [8], this molecule returned an inhibition of 86.4%.
`CC(C)(C)OC(=O)N1CCC(C(=O)Nc2ccc(-c3ccc(NC(=O)C4CCN(C(=O)OC(C)(C)C)CC4)cc3)cc2)CC1`: the values for the IC50 in assay [11], in [2] and in assay [4] were 18.2 µM, 21.2 µM and 9.5 µM, respectively. The inhibition in assay [5] is under 50%; in assay [6], under 50%; in assay [8] it was 71.1%. Moreover, the Ratio IC50 in [10] was 2.23.
`O=C(Nc1ccc(-c2ccc(NC(=O)C3CCCCC3)cc2)cc1)C1CCCCC1` came in with an IC50 in [4] of 12.5 µM. The inhibition in assay [8] came out at 84.6%.
For `O=C(Nc1ccc(-c2ccc(NC(=O)c3ccc(F)cc3)cc2)cc1)c1ccc(F)cc1`, the IC50 in [4] was found to be 19 µM. This molecule also came in with an inhibition in assay [8] of 98.6%.
The corresponding values for `O=C(Nc1ccc(-c2ccc(NC(=O)c3ccccc3)cc2)cc1)c1ccccc1` are 12 µM and 95.2%.
As to `O=C(Nc1ccc(-c2ccc(NC(=O)C3CCCCC3)cn2)cc1)C1CCCCC1`, the results for the IC50 in assay [2] and in [4] were 22.9 µM and 7.14 µM, respectively. In addition, the inhibition is under 50% in [5], under 50% in assay [6], 82.1% in [8] and under 50% in [9]. In assay [10], the Ratio IC50 was 3.2.
In assay [8], `CC(C)(C)OC(=O)N1CCC[C@H]1C(=O)Nc1ccc(-c2ccc(NC(=O)[C@@H]3CCCN3C(=O)OC(C)(C)C)cc2)cc1` gave an inhibition of 43.5%.
On the same count and under the same terms, the result for `O=C(Nc1ccc(-c2ccc(NC(=O)c3cccs3)cc2)cc1)c1cccs1` reads 38.1%.
`O=C(Nc1ccc(-c2ccc(NC(=O)C3CCN(C(=O)c4ccccc4)CC3)cc2)cc1)C1CCN(C(=O)c2ccccc2)CC1`: the IC50 in [2] is 7.62 µM; in [4] it was 2.65 µM. The inhibition in [5] is under 50%; in [6] it was under 50%; in [8], 94.1%; in assay [9], under 50%. For the same molecule, the Ratio IC50 in [10] came out at 2.88.
`O=C(Nc1ccccc1)c1ccc(-c2ccc(C(=O)Nc3ccccc3)cc2)cc1` registered an IC50 in assay [4] of 18.5 µM. Further, the inhibition in assay [8] was 62.8%.
With `O=C(Nc1ccc(-c2ccc(NC(=O)c3ccco3)cc2)cc1)c1ccco1`, the IC50 in [11] is 38.8 µM; in assay [2], 51 µM; in assay [4] it was 19.3 µM. This molecule displayed an inhibition in assay [5] of under 50%. For the same molecule, in [10], the Ratio IC50 is 2.64.
In turn, `CC(C)CC(=O)Nc1ccc(-c2ccc(NC(=O)CC(C)C)cn2)cc1` registered an IC50 in assay [4] of 26.5 µM. Besides, in assay [8], the inhibition is 58.1%.
In turn, `O=C(Nc1ccc(-c2ccc(NC(=O)C3CCNCC3)cc2)cc1)C1CCNCC1` displayed an inhibition in assay [8] of 10.3%.
Turning to `CC(C)CC(=O)Nc1ccc(-c2ccc(NC(=O)CC(C)C)cc2)cc1`, the IC50 in assay [4] turned out to be 16.5 µM. The same molecule registered an inhibition in assay [8] of 90.7%.
`O=C(Nc1ccc(F)cc1)c1ccc(-c2ccc(C(=O)Nc3ccc(F)cc3)cc2)cc1`: the inhibition in [8] came out at 7.92%.
`COC(=O)c1ccc(-c2ccc(NC(=O)c3ccccc3)cc2)cc1` gave an IC50 in [4] of 10.2 µM. This molecule came in with an inhibition in assay [8] of 69.4%.
Take `O=C(Nc1ccc(-c2ccc(C(=O)Nc3ccccc3)cc2)cc1)c1ccccc1`: the IC50 in [4] stood at 4.61 µM. Further, the inhibition was under 50% in assay [5]; under 50% in assay [12]; under 50% in [6]; 81.2% in assay [8]; under 50% in assay [9].
Regarding `CC(C)CC(=O)N1CCC(C(=O)Nc2ccc(-c3ccc(NC(=O)C4CCN(C(=O)CC(C)C)CC4)cc3)cc2)CC1`, the IC50 in assay [4] was determined as 12.2 µM. The molecule further returned an inhibition in assay [8] of 70%.
Regarding `COc1cc(C(=O)Nc2ccc(-c3ccc(NC(=O)c4cc(OC)c(OC)c(OC)c4)cc3)cc2)cc(OC)c1OC`, the inhibition in [8] amounted to 47.4%.
Regarding `COC(=O)c1ccc(-c2ccc(N)cc2)cc1`, the inhibition in assay [8] came out at 31.5%.
For the molecule SODIUM ORTHOVANAD, the IC50 is 34.7 µM in [13] and 17.8 µM in assay [11].
The molecule `COc1ccc(C(=O)Nc2ccc(-c3ccc(NC(=O)c4ccc(OC)cc4)cc3)cc2)cc1` yielded an inhibition in assay [8] of 11.9%.
